iPSC survival up: enhancers of human iPSC single-cell survival | hiPSC single-cell survival, ATPlite luminescence; 100% = ROCK inhibitor wells, 0% = DMSO | survival enhancement, % at 20 µM | 360,000 tested, 0.044% active; in the data active = survival enhancement above about 18%;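 note: cells exposed to compounds for 16 hours before the ATP read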
PG9 Ab binder: PG9 antibody binding by small molecule | TR-FRET gp120-PG9 antibody binding | inhibition, % at 6.7 µM | 360,000 tested, 0.43% active | AID 624416; in the data active = inhibition above about 8.5%
ABCB6 inh 2: human ABCB6 transporter inhibition | K562-ABCB6 porphyrin accumulation, flow cytometry, 1 h; active compounds read low | fluorescence ratio to DMSO, % at 10 µM | 360,000 tested, 0.19% active;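 active = fluorescence ratio to DMSO below 75%, the collection mean minus 3 SD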;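 note: signal is porphyrin accumulated inside mitochondria; lower ratio means ABCB6 inhibition with less porphyrin fluorescence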
Target sequence (Q9NP58 whole entry, looked up): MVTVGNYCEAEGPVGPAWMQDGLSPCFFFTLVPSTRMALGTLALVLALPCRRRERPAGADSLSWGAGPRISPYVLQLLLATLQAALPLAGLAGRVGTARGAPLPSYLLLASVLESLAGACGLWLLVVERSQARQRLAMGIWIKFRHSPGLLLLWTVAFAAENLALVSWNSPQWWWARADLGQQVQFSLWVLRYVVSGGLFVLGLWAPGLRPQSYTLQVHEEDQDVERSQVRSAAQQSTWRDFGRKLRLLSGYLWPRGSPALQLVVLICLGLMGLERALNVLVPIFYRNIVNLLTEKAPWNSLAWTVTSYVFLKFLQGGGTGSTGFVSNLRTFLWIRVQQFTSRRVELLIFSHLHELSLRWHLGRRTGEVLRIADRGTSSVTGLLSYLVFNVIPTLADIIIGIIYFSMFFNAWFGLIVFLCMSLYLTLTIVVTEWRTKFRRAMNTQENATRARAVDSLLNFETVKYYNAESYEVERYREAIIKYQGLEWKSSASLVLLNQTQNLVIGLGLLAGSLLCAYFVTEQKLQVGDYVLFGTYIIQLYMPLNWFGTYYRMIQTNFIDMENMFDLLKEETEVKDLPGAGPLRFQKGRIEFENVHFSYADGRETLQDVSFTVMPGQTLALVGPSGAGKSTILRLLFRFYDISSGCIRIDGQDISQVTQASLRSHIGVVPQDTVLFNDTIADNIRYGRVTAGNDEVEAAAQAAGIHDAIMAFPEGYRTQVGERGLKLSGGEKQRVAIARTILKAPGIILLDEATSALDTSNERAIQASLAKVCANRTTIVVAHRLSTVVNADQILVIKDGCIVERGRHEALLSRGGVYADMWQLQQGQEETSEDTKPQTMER
Arrestin-AP2 inh: blocks beta-arrestin peptide binding to AP2 adaptin. FITC-arrestin peptide / GST-AP2 beads, flow cytometry; AP2 beta2 appendage carries R879A mutation. inhibition, % at 10 µM. 340,000 tested, 0.31% active;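 active = inhibition above a set limit, near 3 SD of compounds lacking own fluorescence, cut at about 54% in these data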
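Assay system: GST-AP2 R879A bound to glutathione beads, E. coli-expressed; Medium: PBS with 0.05% Tween 20 and 0.1% BSA; Also added: fluorescein-tagged arrestin peptide at 50 nM final; Timing: 12 min plus 1 h, RT; Measured by: flow cytometry, FL1 (488/535 nm); Evaluation: percent drop in bead-associated FITC signal.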
Numbers stand for hits; - = inactive; . = not tested or not shown; ! = not active in a repeat. Only some compounds are listed: those with a hit (about 0.89% of all), similar ones and a draw of the others.

SMILES	iPSC survival up	PG9 Ab binder	ABCB6 inh 2	Arrestin-AP2 inh
C/C(=N/NC(=O)c1ccc(Cl)s1)c1ccc(NC(=O)COc2ccc(Cl)cc2)cc1	-	-	53	-
Cn1c(=O)c2c(ncn2CC(=O)NCc2cccnc2)n(C)c1=O	26	-	-	-
CCCCCCC[C@@H](C/C=C/CCC(=O)N(C)C/C(=C/Cl)C/C(=C\C(=O)N1CC(OC)=CC1=O)OC)OC	35	-	-	-
CCN(c1ccccc1)S(=O)(=O)c1ccc(NC(=O)c2nc(S(C)(=O)=O)ncc2Cl)cc1	-	.	37.0	-
Cc1nc(N2CCN(C(=O)c3ccco3)CC2)c2c3c(sc2n1)CCCC3	-	-	-	-
COc1cc(NC(=O)c2ccc(-c3cn[nH]c3)c3ccoc23)cc(OC)c1OC	-	-	-	.
O=C1CC(Cc2ccc(Cl)cc2)C(=O)N1c1ccccn1 (stereo not given)	-	-	73	-
Cc1ccc2c(COC(=O)C3=COCCO3)cc(=O)oc2c1	22.6	-	-	-
CN1Cc2c(N3CCOCC3)nc(SCc3ccccc3)c(C#N)c2CC1(C)C	-	-	-	-
Cc1ccc(S(=O)(=O)NC(=O)C2(C)CCN2C(=O)C2(c3ccc(Cl)cc3)CCC2)cc1 (stereo not given)	-	-	-	.
CC(=O)Nc1ccc(O)c(-c2nc3ccccc3s2)c1	-	-	-	.
CCc1c(C)nc2nc(SCc3ccccc3Cl)[nH]n2c1=O	-	-	61.0	-
CS(=O)(=O)N1CCC(Oc2cccc(C(=O)NCCCC3CCCC3)c2)CC1	-	.	-	61
CCOc1ccccc1NC(=O)CSc1nc(N)c(C#N)cc1C#N	-	66.3	-	-
COc1ccc(OC)c(S(=O)(=O)NCc2ccccc2)c1	-	-	68	-
O=C(CN1C(=O)c2cccc3cccc(c23)C1=O)N1CCCCCC1	-	-	63	-
O=C(NC1CCCCC1)N(Cc1nc2ccccc2c(=O)[nH]1)C1CCCCC1	28	-	-	-
CCCCOc1ccc(NC(=O)Cn2c(=O)ccc3c(C)cc(C)nc32)cc1	-	9.0	-	-
CC(=O)c1ccc(NC(=O)CSc2nc3[nH]ncc3c(=O)[nH]2)cc1	-	41.0	-	-
CC1(C)Cc2c(C#N)c(SCC(=O)c3ccccc3)nc(N3CCOCC3)c2CS1	20	-	-	-
CCc1nonc1NC(=O)c1oc2ccccc2c1C	-	-	-	-
O=C(NCCCCC(NC(=O)c1ccccc1)C(=O)O)OCc1ccccc1 (stereo not given)	.	-	.	.
COc1ccc(NC(=O)c2ccco2)cc1NC(=O)c1ccco1	-	-	-	-
CCCCC1=CC2=C(c3ccco3)C(=O)C(C)(OC(=O)c3ccc(OC)cc3)C(=O)C2=CN1c1ccc(OC)cc1 (stereo not given)	-	11	-	-
CC1(C(=O)NS(=O)(=O)c2ccc3c(c2)CCO3)CCN1C(=O)CCc1ccc(Cl)cc1Cl (stereo not given)	-	-	-	.
SMILES	iPSC survival up	PG9 Ab binder	ABCB6 inh 2	Arrestin-AP2 inh
CCCCn1c(=O)[nH]c(=O)c2c1nc(Cn1ncc(Cl)c(Cl)c1=O)n2CCC	20	-	-	-
COc1ccc(-c2nnc(N)s2)cc1	-	-	-	-
COc1cc(C(=O)NCc2ccc(-c3nc4ccccc4o3)cc2)cc(OC)c1OC	-	11.4	-	-
COc1ccc(C(NC(=O)/C=C/c2ccco2)c2ccc(OC)cc2)cc1	-	-	-	-
CCCc1cc(=O)oc2c(CN3CCN(C)CC3)c(O)ccc12	-	-	-	-
OCCNc1ncnc2ccc(Br)cc12	-	-	70.0	-
COc1ccc(-c2cc(C(F)(F)F)n3ncc(C(=O)NCC4CCCO4)c3n2)cc1OC (stereo not given)	-	-	64.0	-
O=C(Nc1cccnc1)c1cc(-c2ccc(Cl)c(Cl)c2)on1	-	-	-	-
COC(=O)[C@]12C[C@H](CC(=O)N3CCSCC3)C(=O)N(CCC3=CCCCC3)C1=C[C@H](C(C)(C)C)O[C@@H]2C	.	-	.	.
COc1cccc2cc(-c3nc(-c4cccs4)cs3)c(=O)oc12	-	-	-	99.4
CCOc1ccccc1NC(=O)CSc1nnc(Cc2cccn2C)n1-c1ccc(F)cc1	-	-	-	-
O=S(=O)(c1ccccc1)N1CCN(Cc2ccccc2)CC1	-	-	-	-
O=C(C#Cc1ccccc1)c1cccc([N+](=O)[O-])c1	-	-	71.0	-
